Data as given in ChEMBL document CHEMBL1799937, “Streptothricin derivatives from Streptomyces sp. I08A 1776” (J Nat Prod, 2011).
Values after ≈ are worked out from the molar mass of the structure shown.

How the values were obtained:
Staphylococcus aureus = experiment: Antibacterial activity against Staphylococcus aureus ATCC 25923 after 24 hrs by broth dilution method; format: functional; details: ATCC 25923, 24 h
How it was run: (§1)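 CLSI broth microdilution in Mueller-Hinton broth, with levofloxacin as positive control. Final inoculum was 1 × 10^5 cfu/mL. Compounds were tested at final concentrations from 128 to 0.125 μg/mL in 2-fold serial dilutions. Plates were incubated for 24 h at 37 °C. MIC was read as the lowest concentration giving no visible growth.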

Enterococcus faecalis = experiment: Antibacterial activity against Enterococcus faecalis ATCC 29212 after 24 hrs by broth dilution method; format: functional; details: ATCC 29212, 24 h; how it was run: as §1
Bacillus subtilis = experiment: Antibacterial activity against Bacillus subtilis ATCC 6633 after 24 hrs by broth dilution method; format: functional; details: ATCC 6633, 24 h; how it was run: as §1
[1] = tested on: Mycolicibacterium smegmatis; experiment: Antibacterial activity against Mycobacterium smegmatis MC2 155 after 24 hrs by broth dilution method; format: functional; details: str. MC2 155, 24 h
How it was run: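 CLSI broth microdilution MIC. Medium: Middlebrook 7H9 broth. Serial 2-fold dilutions give final concentrations of 128 to 0.125 μg/mL. Final inoculum is 1 × 10^5 cfu/mL. Incubation is 24 h at 37 °C. MIC is the lowest concentration with no visible growth. Levofloxacin serves as positive control.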

[2] = tested on: Mycobacterium tuberculosis; experiment: Antibacterial activity against Mycobacterium tuberculosis H37Rv after 14 days by broth dilution method; format: functional; details: 336 h
How it was run: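 Broth microdilution per CLSI in Middlebrook 7H9 broth. Compounds run at final 128 to 0.125 μg/mL (2-fold series) against an inoculum of 1 × 10^5 cfu/mL final. Plates incubated 14 days at 37 °C. Endpoint is the lowest concentration without visible growth. Levofloxacin is the positive control.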

Pseudomonas aeruginosa = experiment: Antibacterial activity against Pseudomonas aeruginosa ATCC 27853 after 24 hrs by broth dilution method; format: functional; details: ATCC 27853, 24 h; how it was run: as §1
Morganella morganii = experiment: Antibacterial activity against multidrug-resistant Morganella morganii 07-09 after 24 hrs by broth dilution method; format: functional; details: 07-09, 24 h
How it was run: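 Mueller-Hinton broth microdilution following CLSI. Strains came from ATCC or clinical isolates. Final compound range 128 to 0.125 μg/mL by 2-fold dilution, inoculum 1 × 10^5 cfu/mL final. Incubated 24 h at 37 °C. MIC read as the lowest concentration showing no visible growth. Levofloxacin is the positive control.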

Escherichia coli = experiment: Antibacterial activity against Escherichia coli ATCC 25922 after 24 hrs by broth dilution method; format: functional; details: ATCC 25922, 24 h; how it was run: as §1
Candida albicans = experiment: Antifungal activity against Candida albicans ATCC 10231 after 24 hrs by broth dilution method; format: functional; details: ATCC 10231, 24 h; how it was run: as §1
A549 = experiment: Cytotoxicity against human A549 cells after 96 hrs by MTT assay; format: functional, cell-based; details: A549, 96 h
HepG2 = experiment: Cytotoxicity against human […] cells after 96 hrs by MTT assay; format: functional, cell-based; details: HepG2, 96 h
HeLa = experiment: Cytotoxicity against human HeLa cells after 96 hrs by MTT assay; format: functional, cell-based

SMILES | MIC (Staphylococcus aureus) | MIC (Enterococcus faecalis) | MIC (Bacillus subtilis) | MIC [1] | MIC [2] | MIC (Pseudomonas aeruginosa) | MIC (Morganella morganii) | MIC (Escherichia coli) | MIC (Candida albicans) | IC50 (A549) | IC50 (HepG2) | IC50 (HeLa)
CC(=O)N[C@@H](CCCN)CC(=O)N[C@@H]1[C@H](O)[C@@H](O)[C@@H](COC(N)=O)O[C@H]1/N=C1\N[C@@H]2[C@H](O)CNC(=O)[C@H]2N1 | > 128 µg/mL | > 128 µg/mL | > 128 µg/mL | > 128 µg/mL | > 128 µg/mL | > 128 µg/mL | > 128 µg/mL | > 128 µg/mL | > 128 µg/mL | > 10 µM | > 10 µM | > 10 µM
CC(=O)N[C@@H](CCCN)CC(=O)N[C@@H]1[C@H](O)[C@@H](O)[C@@H](COC(N)=O)O[C@H]1/N=C1\N[C@H]([C@H](O)CN)[C@@H](C(=O)O)N1 | > 128 µg/mL | > 128 µg/mL | > 128 µg/mL | > 128 µg/mL | > 128 µg/mL | > 128 µg/mL | > 128 µg/mL | > 128 µg/mL | > 128 µg/mL | > 10 µM | > 10 µM | > 10 µM
CC(=O)N[C@@H](CCCN)CC(=O)N[C@@H]1[C@H](O)[C@@H](O)[C@@H](COC(N)=O)O[C@H]1/N=C1\N[C@@H]2[C@H](O)CNC(=O)[C@@H]2N1 | > 128 µg/mL | > 128 µg/mL | > 128 µg/mL | > 128 µg/mL | > 128 µg/mL | > 128 µg/mL | > 128 µg/mL | > 128 µg/mL | > 128 µg/mL | > 10 µM | > 10 µM | > 10 µM
CC(=O)N[C@@H](CCCN)CC(=O)N[C@@H]1[C@H](O)[C@@H](O)[C@@H](COC(N)=O)O[C@@H]1/N=C1\N[C@@H]2[C@H](O)CNC(=O)[C@H]2N1 | > 128 µg/mL | > 128 µg/mL | > 128 µg/mL | > 128 µg/mL | > 128 µg/mL | > 128 µg/mL | > 128 µg/mL | > 128 µg/mL | > 128 µg/mL | > 10 µM | > 10 µM | > 10 µM
NCCC[C@H](N)CC(=O)NCCC[C@H](N)CC(=O)N[C@@H]1[C@H](O)[C@@H](O)[C@@H](COC(N)=O)O[C@H]1/N=C1\N[C@@H]2[C@H](O)CNC(=O)[C@H]2N1 | > 128 µg/mL | > 128 µg/mL | 16 µg/mL (≈ 25.4 µM) | 64 µg/mL (≈ 101 µM) | > 128 µg/mL | > 128 µg/mL | > 128 µg/mL | > 128 µg/mL | 32 µg/mL (≈ 50.7 µM) | > 10 µM | > 10 µM | > 10 µM
CC(=O)N[C@@H](CCCNC(=O)C[C@@H](N)CCCNC(=O)C[C@@H](N)CCCN)CC(=O)N[C@@H]1[C@H](O)[C@@H](OC(N)=O)[C@@H](CO)O[C@H]1NC1=N[C@@H]2C(=O)NC[C@@H](O)[C@H]2N1 | > 128 µg/mL | > 128 µg/mL | > 128 µg/mL | > 128 µg/mL | > 128 µg/mL | > 128 µg/mL | > 128 µg/mL | > 128 µg/mL | > 128 µg/mL | > 10 µM | > 10 µM | > 10 µM
CC(=O)N[C@@H](CCCNC(=O)C[C@@H](N)CCCN)CC(=O)N[C@@H]1[C@H](O)[C@@H](OC(N)=O)[C@@H](CO)O[C@H]1/N=C1\N[C@@H]2[C@H](O)CNC(=O)[C@H]2N1 | > 128 µg/mL | > 128 µg/mL | > 128 µg/mL | > 128 µg/mL | > 128 µg/mL | > 128 µg/mL | > 128 µg/mL | > 128 µg/mL | > 128 µg/mL | > 10 µM | > 10 µM | > 10 µM
C[C@H]1COc2c(N3CCN(C)CC3)c(F)cc3c(=O)c(C(=O)O)cn1c23.C[C@H]1COc2c(N3CCN(C)CC3)c(F)cc3c(=O)c(C(=O)O)cn1c23.O [LEVOFLOXACIN] | 0.12 µg/mL | 0.5 µg/mL | 0.12 µg/mL | 1 µg/mL | 0.5 µg/mL | 0.25 µg/mL | 16 µg/mL |  | > 128 µg/mL |  |  | 
NCCC[C@H](N)CC(=O)NCCC[C@H](N)CC(=O)N[C@@H]1[C@H](O)[C@@H](OC(N)=O)[C@@H](CO)O[C@H]1NC1=N[C@@H]2C(=O)NC[C@@H](O)[C@H]2N1 [STREPTOTHRICIN E] | 4 µg/mL (≈ 6.34 µM) | 64 µg/mL (≈ 101 µM) | 1 µg/mL (≈ 1.59 µM) | 4 µg/mL (≈ 6.34 µM) | 16 µg/mL (≈ 25.4 µM) | 64 µg/mL (≈ 101 µM) | 4 µg/mL (≈ 6.34 µM) | 16 µg/mL (≈ 25.4 µM) | 1 µg/mL (≈ 1.59 µM) | > 10 µM | > 10 µM | > 10 µM
